Laboratory results from ChEMBL document CHEMBL1121475, “Inhibitors of indoleethylamine N-methyltransferase. Derivatives of 3-methyl-2-thiazolidinimine. In vitro, in vivo, and metabolic studies” (J Med Chem, 1980).

Tests used:
[1] = test system: Indolethylamine N-methyltransferase (Oryctolagus cuniculus); assay: In vivo evaluation of inhibitory activity against rabbit lung Indoleethylamine-N-methyltransferase at intravenous dose 10 mg/kg *(p<0.02)
[2] = biological target: Indolethylamine N-methyltransferase (Homo sapiens) (UniProt O95050); assay: In vitro evaluation of Indoleethylamine-N-methyltransferase in human lung preparations for the ability to inhibit conversion of N-methyltryptamine (NMT) to N,N-dimethyltryptamine (DMT) at dose 25 ug/mL; format: tissue-based
Outline: (§1)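 Human lung INMT was taken from the 50000g supernatant, cut with 40-60% ammonium sulfate, dialysed and purified on Sephadex G-150. The reaction contained 0.007 M N-methyltryptamine stock, S-[methyl-14C]adenosylmethionine and potassium phosphate, pH 7.9, in 0.105 mL, run 90 min at 37 °C. It was stopped with borate at pH 10. [14C]DMT was extracted into isoamyl alcohol and counted by scintillation.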

[3] = (§2) Dose that causes approximately 50% lethality in mice, when given intravenously; format: ADME, organism-based; conditions: mouse, in vivo, iv
[4] = (§3) Dose that causes approximately 50% lethality in mice, when given perorally; format: ADME, organism-based; conditions: mouse, in vivo, po
Outline: (§4)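 Mice in groups of one to three were dosed orally. Deaths were scored on day 7 after dosing, and the LD50 was obtained by graphical interpolation.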

[5] = test system: Indolethylamine N-methyltransferase (Oryctolagus cuniculus); assay: Compound tested for inhibitory activity against rabbit lung Indoleethylamine-N-methyltransferase at oral dose 25 mg/kg
[6] = test system: Indolethylamine N-methyltransferase (Oryctolagus cuniculus); assay: Compound tested for inhibitory activity against rabbit lung Indoleethylamine-N-methyltransferase at intravenous dose 4 mg/kg *(p<0.008
[7] = test system: Indolethylamine N-methyltransferase (Oryctolagus cuniculus); assay: In vivo evaluation of specific activity against rabbit lung Indoleethylamine-N-methyltransferase at oral dose of 25 mg/kg
[8] = test system: Indolethylamine N-methyltransferase (Oryctolagus cuniculus); assay: In vivo evaluation of specific activity against rabbit lung Indoleethylamine-N-methyltransferase at intravenous dose of 4 mg/kg
[9] = biological target: Indolethylamine N-methyltransferase (Homo sapiens) (UniProt O95050); assay: In vitro evaluation of Indoleethylamine-N-methyltransferase in human lung preparations for the ability to inhibit conversion of N-methyltryptamine (NMT) to N,N-dimethyltryptamine (DMT) at dose 2.5 ug/mL; format: tissue-based
Outline: as §1

[10] = Dose that causes approximately 50% lethality in mice, when given intraperitoneally; format: ADME, organism-based; conditions: mouse, in vivo, ip
[11] = test system: Indolethylamine N-methyltransferase (Oryctolagus cuniculus); assay: Compound tested for specific activity against rabbit lung Indoleethylamine-N-methyltransferase at oral dose of 20 mg/kg
[12] = test system: Indolethylamine N-methyltransferase (Oryctolagus cuniculus); assay: Compound tested for specific activity against rabbit lung Indoleethylamine-N-methyltransferase at intravenous dose of 10 mg/kg
[13] = test system: Oryctolagus cuniculus; assay: 10 mg/kg of [14C]- radiolabeled compound was intravenously injected in rabbit, and radioactivity content in urine was estimated at 24-48 h; format: ADME, organism-based; conditions: in vivo, iv
Outline: (§5)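 Male New Zealand white rabbit (825 g), [14C]-labelled drug given intravenously at 10 mg/kg. Urine collected at 6, 24, 48 and 72 h and feces at 24, 48 and 72 h post-dose. Radioactivity is counted and expressed as % of administered dose.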

[14] = test system: Oryctolagus cuniculus; assay: 25 mg/kg of [14C]- radiolabeled compound was perorally injected in rabbit, and radioactivity content in urine was estimated at 6-24 h; format: ADME, organism-based; conditions: in vivo, po
Outline: (§6)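 Male New Zealand white rabbit (825 g) dosed by gavage at 25 mg/kg. The dosing solution was [14C]-labelled plus unlabelled drug in distilled water, 2 mg free base/mL, specific activity 1183 dpm/μg. Urine collected at 6, 24, 48 and 72 h and feces at 24, 48 and 72 h. Radioactivity is expressed as % of administered dose.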

[15] = test system: Oryctolagus cuniculus; assay: 25 mg/kg of [14C]- radiolabeled compound was orally (gavage) injected in rabbit, and radioactivity content in feces was estimated (total); format: ADME, organism-based; conditions: in vivo, po
Outline: as §6

[16] = test system: Oryctolagus cuniculus; assay: 25 mg/kg of [14C]- radiolabeled compound was perorally injected in rabbit, and radioactivity content in urine was estimated (total); format: ADME, organism-based; conditions: in vivo, po
Outline: as §6

[17] = test system: Oryctolagus cuniculus; assay: 10 mg/kg of [14C]- radiolabeled compound was intravenously […] injected in rabbit, and radioactivity content in feces was estimated at 48-72 h; format: ADME, organism-based; conditions: in vivo, iv
Outline: as §5

[18] = test system: Oryctolagus cuniculus; assay: 10 mg/kg of [14C]- radiolabeled compound was intravenously […] injected in rabbit, and radioactivity content in feces was estimated at 24-48 h; format: ADME, organism-based; conditions: in vivo, iv
Outline: as §5

[19] = test system: Oryctolagus cuniculus; assay: 10 mg/kg of [14C]- radiolabeled compound was intravenously injected in rabbit, and radioactivity content in urine was estimated (total); format: ADME, organism-based; conditions: in vivo, iv
Outline: as §5

[20] = test system: Oryctolagus cuniculus; assay: 25 mg/kg of [14C]- radiolabeled compound was orally (gavage) injected in rabbit, and radioactivity content in feces was estimated at 0-24 h; format: ADME, organism-based; conditions: in vivo, po
Outline: as §6

[21] = test system: Oryctolagus cuniculus; assay: 10 mg/kg of [14C]- radiolabeled compound was intravenously injected in rabbit, and radioactivity content in urine was estimated at 6-24 h; format: ADME, organism-based; conditions: in vivo, iv
Outline: as §5

[22] = test system: Oryctolagus cuniculus; assay: 25 mg/kg of [14C]- radiolabeled compound was perorally injected in rabbit, and radioactivity content in urine was estimated at 48-72 h; format: ADME, organism-based; conditions: in vivo, po
Outline: as §6

[23] = test system: Mus musculus; assay: as §2; format: functional; conditions: iv
[24] = species on record: Mus musculus; assay: as §3; format: functional; conditions: po
Outline: as §4

[25] = test system: Oryctolagus cuniculus; assay: 10 mg/kg of [14C]- radiolabeled compound was intravenously injected in rabbit, and radioactivity content in urine was estimated at 0-6 h; format: ADME, organism-based; conditions: in vivo, iv
Outline: as §5

[26] = test system: Oryctolagus cuniculus; assay: 25 mg/kg of [14C]- radiolabeled compound was orally (gavage) injected in rabbit, and radioactivity content in feces was estimated at 24-48 h; format: ADME, organism-based; conditions: in vivo, po
Outline: as §6

[27] = test system: Oryctolagus cuniculus; assay: 10 mg/kg of [14C]- radiolabeled compound was intravenously injected in rabbit, and radioactivity content in urine was estimated at 48-72 h; format: ADME, organism-based; conditions: in vivo, iv
Outline: as §5

[28] = test system: Oryctolagus cuniculus; assay: 25 mg/kg of [14C]- radiolabeled compound was perorally injected in rabbit, and radioactivity content in urine was estimated at 24-48 h; format: ADME, organism-based; conditions: in vivo, po
Outline: as §6

[29] = test system: Oryctolagus cuniculus; assay: 25 mg/kg of [14C]- radiolabeled compound was orally (gavage) injected in rabbit, and radioactivity content in feces was estimated at 48-72 h; format: ADME, organism-based; conditions: in vivo, po
Outline: as §6

[30] = test system: Oryctolagus cuniculus; assay: 10 mg/kg of [14C]- radiolabeled compound was intravenously […] injected in rabbit, and radioactivity content in feces was estimated at 0-24 h; format: ADME, organism-based; conditions: in vivo, iv
Outline: as §5

[31] = test system: Oryctolagus cuniculus; assay: 10 mg/kg of [14C]- radiolabeled compound was intravenously […] injected in rabbit, and radioactivity content in feces was estimated (total); format: ADME, organism-based; conditions: in vivo, iv
Outline: as §5

[32] = test system: Oryctolagus cuniculus; assay: 25 mg/kg of [14C]- radiolabeled compound was perorally injected in rabbit, and radioactivity content in urine was estimated at 0-6 h; format: ADME, organism-based; conditions: in vivo, po
Outline: as §6

[33] = test system: Indolethylamine N-methyltransferase (Oryctolagus cuniculus); assay: In vivo evaluation of specific activity against rabbit lung Indoleethylamine-N-methyltransferase at intravenous dose of 4 mg/kgmade acidic to pH 2 with dil. HCl
[34] = test system: Indolethylamine N-methyltransferase (Oryctolagus cuniculus); assay: Compound tested for inhibitory activity against rabbit lung Indoleethylamine-N-methyltransferase at 4 mg/kg intravenously
[35] = test system: Indolethylamine N-methyltransferase (Oryctolagus cuniculus); assay: Compound tested for inhibitory activity against rabbit lung Indoleethylamine-N-methyltransferase at intravenous dose 4 mg/kg *(p<0.027)
[36] = test system: Indolethylamine N-methyltransferase (Oryctolagus cuniculus); assay: Compound tested for inhibitory activity against rabbit lung Indoleethylamine-N-methyltransferase at oral dose 25 mg/kg *(p<0.026)

Indolethylamine N-methyltransferase (Homo sapiens), sequence (O95050 whole entry): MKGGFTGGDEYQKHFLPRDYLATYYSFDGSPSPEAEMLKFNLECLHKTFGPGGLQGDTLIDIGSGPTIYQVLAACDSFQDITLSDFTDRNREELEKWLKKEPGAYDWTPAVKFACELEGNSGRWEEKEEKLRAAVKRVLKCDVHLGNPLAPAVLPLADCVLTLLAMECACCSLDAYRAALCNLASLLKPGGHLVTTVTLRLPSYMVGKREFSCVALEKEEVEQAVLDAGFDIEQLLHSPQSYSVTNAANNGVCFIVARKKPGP

Structure (SMILES): CC(=O)N[C@@H](Cc1ccccc1)C(=O)/N=C1\SCCN1C
- inhibition [1]: 84.7%

Structure (SMILES): CCNC(=O)/N=C1\SCCN1C
- inhibition [2]: 0%
- LD50 [3]: 1110 mg/kg
- LD50 [4]: 203 mg/kg

Structure (SMILES): CC(=O)NC(Cc1ccccc1)C(=O)/N=C1\SCCN1C (configuration not stated)
- inhibition [2]: 23%
- inhibition [5]: 69%
- inhibition [6]: 28.9%
- Specific activity [7]: 24100 dpm
- Specific activity [8]: 60000 dpm
- inhibition [9]: 8%
- LD50 [4]: 173 mg/kg
- LD50 [10]: > 2000 mg/kg

Structure (SMILES): CN1CCS/C1=N\C(=O)OC(C)(C)C
- inhibition [2]: 6%
- LD50 [3]: 68 mg/kg
- LD50 [4]: 306 mg/kg

Structure (SMILES): CN1CCS/C1=N\C(=O)CCC(=O)O
- inhibition [2]: 20%
- Specific activity [11]: 34000 dpm
- inhibition [11]: 11.4%
- LD50 [3]: 1280 mg/kg
- Specific activity [12]: 36100 dpm
- inhibition [12]: 35.8%
- LD50 [4]: > 8 mg/kg

Structure (SMILES): CN1CCS/C1=N\S(=O)(=O)[O-].[Na+]
- LD50 [3]: > 2.5 mg/kg
- LD50 [4]: > 5 mg/kg

Structure (SMILES): CN1CCSC1=N
- Dose excreted [13]: 5.3%
- Dose excreted [14]: 38.8%
- Dose excreted [15]: 3.9%
- Dose excreted [16]: 89.7%
- Dose excreted [17]: 0.3%
- Dose excreted [18]: 0.9%
- Dose excreted [19]: 82.8%
- Dose excreted [20]: 3.2%
- Dose excreted [21]: 27.7%
- Dose excreted [22]: 1.6%
- LD50 [23]: 118 mg/kg
- LD50 [24]: 432 mg/kg
- Dose excreted [25]: 46.5%
- Dose excreted [26]: 0.6%
- Dose excreted [27]: 3.3%
- Dose excreted [28]: 2.9%
- Dose excreted [29]: 0.1%
- Dose excreted [30]: 3.1%
- Dose excreted [31]: 4.3%
- Dose excreted [32]: 46.4%

Structure (SMILES): CN1CCS/C1=N\C(=O)CN
- inhibition [2]: 54%
- inhibition [9]: 11%
- LD50 [3]: 549 mg/kg
- LD50 [4]: 4670 mg/kg

Structure (SMILES): CN1CCS/C1=N\C(=O)/N=C1\SCCN1C
- inhibition [2]: 0%
- inhibition [5]: 31.9%
- Specific activity [7]: 61200 dpm
- LD50 [4]: 2000 mg/kg
- LD50 [10]: 1140 mg/kg

Structure (SMILES): CN1CCS/C1=N\CNC(=O)c1ccccc1
- LD50 [3]: 122 mg/kg
- LD50 [4]: 534 mg/kg

Structure (SMILES): CC(=O)NCC(=O)/N=C1\SCCN1C
- inhibition [2]: 51%
- inhibition [5]: 84.9%
- Specific activity [7]: 11600 dpm
- Specific activity [33]: 33200 dpm
- inhibition [9]: 24%
- LD50 [3]: 408 mg/kg
- inhibition [34]: 60.6%
- LD50 [4]: 936 mg/kg

Structure (SMILES): CN1CCS/C1=N\C(=O)c1cccnc1
- inhibition [35]: 37.8%
- inhibition [2]: 5%
- Specific activity [7]: 18400 dpm
- inhibition [9]: 0%
- LD50 [3]: 279 mg/kg
- inhibition [36]: 76.2%
- LD50 [4]: 570 mg/kg

Structure (SMILES): CC(=O)CC(=O)/N=C1\SCCN1C
- inhibition [2]: 51%
- inhibition [9]: 24%
